Assay results taken from ChEMBL document CHEMBL4257478, “Design, synthesis and evaluation of (R)-3-(7-(methyl(7H-pyrrolo[2,3-d]pyrimidin-4-yl)amino)-5-azaspiro[2.4]heptan-5-yl)-3-oxopropanenitrile as a JAK1-selective inhibitor” (Medchemcomm, 2018).
pIC50: −log10 of the molar value. Calls of active or inactive are those of the source. The rule behind the calls is not given here.

What was measured:
[1] = biological target: T1, Tyrosine-protein kinase JAK1 (Homo sapiens, UniProt P23458); test: Inhibition of human JAK1 at 1 uM using GEEPLYWSFPAKKK as substrate after 40 mins in presence of [gamma-33P-ATP] by scintillation counting method relative to control
T1 sequence (P23458 whole entry): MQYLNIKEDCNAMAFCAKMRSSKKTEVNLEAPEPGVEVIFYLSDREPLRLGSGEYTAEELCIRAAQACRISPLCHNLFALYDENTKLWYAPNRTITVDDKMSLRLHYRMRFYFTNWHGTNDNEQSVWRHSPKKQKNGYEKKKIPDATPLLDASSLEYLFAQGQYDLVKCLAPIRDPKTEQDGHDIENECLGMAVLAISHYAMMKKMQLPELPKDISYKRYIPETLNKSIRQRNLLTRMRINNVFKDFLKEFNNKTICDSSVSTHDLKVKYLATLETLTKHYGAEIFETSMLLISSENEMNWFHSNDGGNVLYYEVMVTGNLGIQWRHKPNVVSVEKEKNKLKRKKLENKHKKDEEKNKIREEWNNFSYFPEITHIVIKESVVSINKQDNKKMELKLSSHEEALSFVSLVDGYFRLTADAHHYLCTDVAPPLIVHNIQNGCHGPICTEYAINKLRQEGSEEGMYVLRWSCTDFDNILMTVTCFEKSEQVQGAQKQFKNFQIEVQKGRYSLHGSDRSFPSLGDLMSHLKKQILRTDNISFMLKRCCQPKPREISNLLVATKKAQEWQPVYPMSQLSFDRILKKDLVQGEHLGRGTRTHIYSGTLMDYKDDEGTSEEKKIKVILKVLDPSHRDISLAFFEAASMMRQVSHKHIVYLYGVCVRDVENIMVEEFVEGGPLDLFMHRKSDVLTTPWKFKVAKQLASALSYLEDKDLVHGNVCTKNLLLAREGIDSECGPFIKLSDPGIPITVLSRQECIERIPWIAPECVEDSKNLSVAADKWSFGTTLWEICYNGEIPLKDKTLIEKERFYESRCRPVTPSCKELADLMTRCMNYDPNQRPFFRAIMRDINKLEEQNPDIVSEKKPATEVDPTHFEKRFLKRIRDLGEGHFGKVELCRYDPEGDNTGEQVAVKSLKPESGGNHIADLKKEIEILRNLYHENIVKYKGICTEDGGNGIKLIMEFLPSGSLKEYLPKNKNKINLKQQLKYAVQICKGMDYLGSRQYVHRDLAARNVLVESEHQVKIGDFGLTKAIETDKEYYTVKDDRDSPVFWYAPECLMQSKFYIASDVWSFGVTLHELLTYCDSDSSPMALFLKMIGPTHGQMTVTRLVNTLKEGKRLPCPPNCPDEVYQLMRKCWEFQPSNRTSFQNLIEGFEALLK

[2] = test system: Mus musculus; test: Antiarthritic activity in collagen-induced DBA1/J mouse arthritis model assessed as decrease in articular surface cartilage thickness in right hind ankle joints at 100 mg/kg, po qd measured on day 19 by hematoxylin-eosin staining-based assay; format: functional, organism-based
How it was run: (§1)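 Male DBA1/J mice, 6 weeks old, immunized s.c. at the tail base with type II collagen (2 mg/mL) in complete Freund's adjuvant (1:1, 0.1 mL), then boosted at day 21 with collagen in incomplete Freund's adjuvant. Clinical scores taken twice weekly for 18 days; serum IL-6 and TNF-α measured after autopsy; right hind ankle assessed by histopathology and by micro-CT for bone surface/volume.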

[3] = test system: Mus musculus; test: Antiarthritic activity in collagen-induced DBA1/J mouse arthritis model assessed as decrease in serum TNF-alpha levels at 100 mg/kg, po qd measured on day 19 by ELISA; format: functional, organism-based; how it was run: as §1
[4] = test system: Mus musculus; test: Antiarthritic activity in collagen-induced DBA1/J mouse arthritis model assessed as decrease in paw volume at 100 mg/kg, po qd measured on day 1 and 15 by plethysmometer
[5] = test system: Mus musculus; test: Antiarthritic activity in collagen-induced DBA1/J mouse arthritis model assessed as decrease in ratio of bone surface to bone volume of right hind ankle joint at 100 mg/kg, po qd measured on day 19 by micro-CT analysis; format: functional, organism-based; how it was run: as §1
[6] = test system: Mus musculus; test: Antiarthritic activity in collagen-induced DBA1/J mouse arthritis model assessed as decrease in clinical arthritis score at 100 mg/kg, po qd measured twice weekly for 18 days; format: functional, organism-based; how it was run: as §1
[7] = test system: Mus musculus; test: Antiarthritic activity in collagen-induced DBA1/J mouse arthritis model assessed as decrease in infiltration of inflammatory cells in right hind ankle joints at 100 mg/kg, po qd measured on day 19 by hematoxylin-eosin staining-based assay; format: functional, organism-based; how it was run: as §1
[8] = test system: Mus musculus; test: Antiarthritic activity in collagen-induced DBA1/J mouse arthritis model assessed as decrease in right hind ankle joint thickness at 100 mg/kg, po qd measured on day 19 by hematoxylin-eosin staining-based assay; format: functional, organism-based; how it was run: as §1
[9] = test system: Mus musculus; test: Antiarthritic activity in collagen-induced DBA1/J mouse arthritis model assessed as decrease in serum IL-6 levels at 100 mg/kg, po qd measured on day 19 by ELISA; format: functional, organism-based; how it was run: as §1
[10] = test system: Rattus norvegicus; test: Antiarthritic activity in adjuvant-induced SPF LEW/SsNSlc rat arthritis model assessed as paw thickness at 20 mg/kg, po qd measured on day 14; format: functional
How it was run: (§2)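 Lewis rats were 10 weeks old after 2 weeks acclimation. Immunized s.c. at the tail base with 0.1 mL complete Freund's adjuvant containing 10 mg/mL heat-killed mycobacterium. From day 12 post-immunization (day 1), n=10 per group, oral dosing once daily for 14 days, vehicle corn oil. Clinical score and hind paw measured twice weekly.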

[11] = test system: Rattus norvegicus; test: Antiarthritic activity in adjuvant-induced SPF LEW/SsNSlc rat arthritis model assessed as decrease in clinical arthritis score at 20 mg/kg, po qd measured on day 14; format: functional, organism-based; how it was run: as §2
[12] = biological target: T1, Tyrosine-protein kinase JAK1; test: Inhibition of human JAK1 using GEEPLYWSFPAKKK as substrate after 40 mins in presence of [gamma-33P-ATP] by scintillation counting method
[13] = biological target: Tyrosine-protein kinase JAK2 (Homo sapiens, UniProt O60674); test: Inhibition of human JAK2 using KTFCGTPEYLAPEVRREPRILSEEEQEMFRDFDYIADWC as substrate after 40 mins in presence of [gamma-33P-ATP] by scintillation counting method
Tyrosine-protein kinase JAK2, sequence (O60674 whole entry): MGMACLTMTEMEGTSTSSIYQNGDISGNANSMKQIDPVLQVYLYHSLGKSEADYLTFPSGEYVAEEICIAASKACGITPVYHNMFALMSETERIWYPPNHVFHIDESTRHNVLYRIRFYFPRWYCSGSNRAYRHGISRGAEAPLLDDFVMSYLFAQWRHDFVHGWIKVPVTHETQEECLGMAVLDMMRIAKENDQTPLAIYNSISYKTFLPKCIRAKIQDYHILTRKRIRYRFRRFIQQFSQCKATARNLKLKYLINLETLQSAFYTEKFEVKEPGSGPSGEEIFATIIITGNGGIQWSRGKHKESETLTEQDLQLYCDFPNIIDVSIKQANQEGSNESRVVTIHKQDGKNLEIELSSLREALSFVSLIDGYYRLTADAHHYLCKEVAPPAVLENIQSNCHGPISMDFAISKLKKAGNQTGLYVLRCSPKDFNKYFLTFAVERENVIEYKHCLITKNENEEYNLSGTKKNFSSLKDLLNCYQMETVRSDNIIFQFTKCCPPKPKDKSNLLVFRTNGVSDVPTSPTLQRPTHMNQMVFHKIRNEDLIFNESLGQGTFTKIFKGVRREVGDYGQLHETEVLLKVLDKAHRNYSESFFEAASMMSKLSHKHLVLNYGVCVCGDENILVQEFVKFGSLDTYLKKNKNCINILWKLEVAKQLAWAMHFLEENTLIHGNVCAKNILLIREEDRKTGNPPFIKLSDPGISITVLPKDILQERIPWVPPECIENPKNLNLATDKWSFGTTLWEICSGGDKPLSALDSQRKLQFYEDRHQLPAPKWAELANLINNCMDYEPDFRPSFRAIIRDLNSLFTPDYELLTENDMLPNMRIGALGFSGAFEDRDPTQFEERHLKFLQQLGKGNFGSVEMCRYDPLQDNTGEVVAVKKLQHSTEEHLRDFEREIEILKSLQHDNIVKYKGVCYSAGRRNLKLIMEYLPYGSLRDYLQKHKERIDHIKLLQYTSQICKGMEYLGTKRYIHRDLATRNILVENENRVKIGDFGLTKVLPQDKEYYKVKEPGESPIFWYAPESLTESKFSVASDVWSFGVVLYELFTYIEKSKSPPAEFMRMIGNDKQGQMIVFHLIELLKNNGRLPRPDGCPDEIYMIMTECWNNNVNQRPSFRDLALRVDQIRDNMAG

[14] = species on record: Homo sapiens; test: Selectivity index, ratio of IC50 for human JAK2 to IC50 for human JAK1
How it was run: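 Kinase activity assays run as a commercial service at Km ATP; IC50 values fitted from concentration-response data; ratio of JAK2 to JAK1 IC50.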

[15] = test system: Rattus norvegicus; test: AUC (0 to t) in Sprague-Dawley rat at 5 mg/kg, iv after 0.08 to 24 hrs by LC-MS/MS method; format: ADME, organism-based; parameters: time upper 24 hr, time lower 0.08 hr, dose 5 mg/kg, route intravenous; conditions: in vivo
How it was run: (§3)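 Male Sprague Dawley rats, 7-8 weeks old, n=4 per group. IV dose 5 mg/kg free base in 10% ethanol/90% PEG400; oral dose 10 mg/kg as corn oil suspension after 16 h fast. Blood taken 0.08-24 h (IV) or 0.25-24 h (PO). Plasma diluted in acetonitrile with internal standard, analysed by LC-MS/MS, parameters by non-compartmental analysis.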

[16] = MRT in Sprague-Dawley rat at 10 mg/kg, po after 0.25 to 24 hrs by LC-MS/MS method; format: ADME, organism-based; conditions: in vivo; how it was run: as §3
[17] = Half life in Sprague-Dawley rat at 10 mg/kg, po after 0.25 to 24 hrs by LC-MS/MS method; format: ADME, organism-based; conditions: in vivo; how it was run: as §3
[18] = test system: Rattus norvegicus; test: AUC (0 to infinity) in Sprague-Dawley rat at 10 mg/kg, po after 0.25 to 24 hrs by LC-MS/MS method; format: ADME, organism-based; parameters: dose 10 mg/kg, route oral, time infinity; conditions: in vivo; how it was run: as §3
[19] = Cmax in Sprague-Dawley rat at 10 mg/kg, po after 0.25 to 24 hrs by LC-MS/MS method; format: ADME, organism-based; parameters: dose 10 mg/kg, route oral; conditions: in vivo; how it was run: as §3
[20] = Half life in Sprague-Dawley rat at 5 mg/kg, iv after 0.08 to 24 hrs by LC-MS/MS method; format: ADME, organism-based; conditions: in vivo; how it was run: as §3
[21] = Tmax in Sprague-Dawley rat at 10 mg/kg, po after 0.25 to 24 hrs by LC-MS/MS method; format: ADME, organism-based; conditions: in vivo
How it was run: (§4)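 Male Sprague Dawley rats, 7–8 weeks old, n=4, fasted 16 h. Free base given at 10 mg/kg po as a corn oil suspension (5 mL/kg); a 5 mg/kg iv arm used 10% ethanol/90% PEG400. Plasma sampled 0.25–24 h, acetonitrile-precipitated with internal standard, and measured by LC-MS/MS. Parameters derived by non-compartmental analysis.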

[22] = test system: Rattus norvegicus; test: AUC (0 to infinity) in Sprague-Dawley rat at 5 mg/kg, iv after 0.08 to 24 hrs by LC-MS/MS method; format: ADME, organism-based; parameters: dose 5 mg/kg, time infinity, route intravenous; conditions: in vivo; how it was run: as §3
[23] = test system: Rattus norvegicus; test: AUC (0 to t) in Sprague-Dawley rat at 10 mg/kg, po after 0.25 to 24 hrs by LC-MS/MS method; format: ADME, organism-based; parameters: time lower 0.25 hr, dose 10 mg/kg, time upper 24 hr, route oral; conditions: in vivo; how it was run: as §3
[24] = Oral bioavailability in Sprague-Dawley rat at 10 mg/kg after 0.25 to 24 hrs by LC-MS/MS method; format: ADME, organism-based; conditions: in vivo; how it was run: as §4
[25] = MRT in Sprague-Dawley rat at 5 mg/kg, iv after 0.08 to 24 hrs by LC-MS/MS method; format: ADME, organism-based; conditions: in vivo; how it was run: as §3

N#CCC(=O)N1CCCC(COc2ncnc3[nH]ccc23)C1 (stereo not given) showed an inhibition [1] of 30%.

CN(c1ncnc2[nH]ccc12)C1CCN(C(=O)CC#N)CC1 gave an inhibition [1] of 49%.

In the case of O=C(Nc1nc2cccc(-c3ccc(CN4CCS(=O)(=O)CC4)cc3)n2n1)C1CC1 [FILGOTINIB], the Activity [2] was “Active”, the Activity [3] was “Active” and the Activity [4] was “Active”. For the same compound, the Activity [5] was “Active”, the Activity [6] was “Active” and the Activity [7] was “Active”. The Activity [8] was “Active”, the Activity [9] was “Active” and the Activity [10] was 10.32 mm. The Activity [11] was “Active”.

For Cc1cccc(S(=O)(=O)N2C[C@H](N(C)c3ncnc4[nH]ccc34)C3(CC3)C2)c1, the pIC50 [12] was 7.92, the pIC50 [13] was 7.18 and the Ratio IC50 [14] was 5.5.

For CCN1C[C@H](N(C)c2ncnc3[nH]ccc23)C2(CC2)C1, the pIC50 [12] was 5.85, the pIC50 [13] was 4.52 and the Ratio IC50 [14] was 21.

In the case of CN(c1ncnc2[nH]ccc12)[C@H]1CN(C(=O)CC#N)CC12CC2.O=C(O)CC(O)(CC(=O)O)C(=O)O, the AUCt [15] was 2000 ng·h/mL, the MRT [16] was 2.3 h and the half-life [17] was 3.6 h. It also gave an AUC [18] of 2400 ng·h/mL, a Cmax [19] of 1200 ng/mL and a half-life [20] of 4.3 h. For the same compound, the Tmax [21] was 0.5 h, the AUC [22] was 2000 ng·h/mL and the AUCt [23] was 2400 ng·h/mL. The bioavailability [24] was 58% and the MRT [25] was 1.2 h.

In the case of CN(c1ncnc2[nH]ccc12)[C@H]1CN(C(=O)CC#N)CC12CC2.O=C(O)C(O)C(O)C(=O)O, the AUCt [15] was 1400 ng·h/mL, the MRT [16] was 1.5 h and the half-life [17] was 1 h. It also gave an AUC [18] of 1900 ng·h/mL, a Cmax [19] of 1000 ng/mL and a half-life [20] of 1 h. The Tmax [21] was 0.4 h, the AUC [22] was 1400 ng·h/mL and the AUCt [23] was 1900 ng·h/mL. For the same compound, the bioavailability [24] was 68% and the MRT [25] was 0.9 h.
